Test results from ChEMBL document CHEMBL4340510, “Design, synthesis, and biological evaluation of truncated deguelin derivatives as Hsp90 inhibitors” (Eur J Med Chem, 2019).
Activity calls are given as the source filed them. The calls are words filed in the database; no cut-off is given here.

Columns and labels:
[1] = system: NCI-H1299; experiment: Antiproliferative activity against human NCI-H1299 cells assessed as inhibition of cell growth at 0.1 uM after 72 hrs by MTT assay relative to control; format: functional; conditions: NCI-H1299, 72 h, read-out: GI
Summary of the method: (§1)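 Cells in RPMI 1640 are seeded at 4,000 cells/well and held 24 h at 37 °C, 5% CO2. Medium is replaced with compound-containing medium (DMSO ≤0.25%) for 72 h at 37 °C. MTT read-out by absorbance at 570 nm. Quadruplicate wells, repeated three times; values are means of three independent experiments.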

[2] = system: A549; experiment: Antiproliferative activity against human A549 cells after 72 hrs by MTT assay; format: functional, cell-based; conditions: A549, 72 h; summary of the method: as §1
[3] = biological target: T1, Heat shock protein HSP90 (Homo sapiens) (UniProt P07900+P08238); experiment: Inhibition of HSP90 in human MCF7 cells assessed as reduction in AKT expression at 4 uM by coimmunoprecipitation-based Western blot assay; format: cell-based
Summary of the method: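 Cells are treated with 4 μM. Anti-Hsp90 or anti-Akt antibodies are added to the supernatants, and immune complexes are pulled down with protein A agarose. Complexes are eluted by boiling in loading buffer and immunoblotted with anti-Hsp90 or anti-Akt antibodies.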

[4] = biological target: T1, Heat shock protein HSP90 (Homo sapiens); experiment: Inhibition of HSP90 in human MCF7 cells assessed as decrease in phosphorylation of MAPK after 48 hrs by Western blot analysis; format: cell-based
Summary of the method: (§2)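 Cells are treated 48 h and washed twice in ice-cold PBS. They are lysed on ice for 20 min and spun at 13,000 g, 4 °C. 20 μg protein is run on 8-12% SDS-PAGE and transferred to PVDF. Membranes are probed overnight at 4 °C with primary antibodies (Bcl-xL, cleaved caspase-3, mTOR/p-mTOR, MAPK/p-MAPK, Akt/p-Akt, HIF-1α, survivin; β-actin/GAPDH loading). HRP secondary and chemiluminescence detection follow.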

[5] = biological target: T1, Heat shock protein HSP90 (Homo sapiens); experiment: Inhibition of HSP90 in human MCF7 cells assessed as decrease in phosphorylation of AKT after 48 hrs by Western blot analysis; format: cell-based; summary of the method: as §2
[6] = biological target: T1, Heat shock protein HSP90 (Homo sapiens); experiment: Inhibition of HSP90 in human MCF7 cells assessed as down regulation of HIF-1alpha expression after 48 hrs by Western blot analysis; format: cell-based; summary of the method: as §2
[7] = system: MCF7; experiment: Cell cycle arrest in human MCF7 cells assessed as accumulation at G1 phase at 0.5 uM after 48 hrs by propidium iodide staining-based flow cytometry (reference value: 60.61%); format: functional
Summary of the method: (§3)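 5×10^4 cells are seeded, incubated overnight, then treated 48 h. Cells are washed in cold PBS and fixed in 70% ethanol at −20 °C for 12 h. They are then stained with 100 µg/mL RNase plus 50 µg/mL PI in PBS, 37 °C for 30 min. DNA content is measured by flow cytometry.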

[8] = system: MCF7; experiment: Cell cycle arrest in human MCF7 cells assessed as accumulation at G2 phase at 0.5 uM after 48 hrs by propidium iodide staining-based flow cytometry (reference value: 22.74%); format: functional; summary of the method: as §3
[9] = system: MCF7; experiment: Cell cycle arrest in human MCF7 cells assessed as accumulation at S phase at 0.5 uM after 48 hrs by propidium iodide staining-based flow cytometry (reference value: 16.64%); format: functional; summary of the method: as §3
[10] = system: MCF7; experiment: Cell cycle arrest in human MCF7 cells assessed as accumulation at S phase at 1 uM after 48 hrs by propidium iodide staining-based flow cytometry (reference value: 16.64%); format: functional; summary of the method: as §3
[11] = system: MCF7; experiment: Cell cycle arrest in human MCF7 cells assessed as accumulation at G2 phase at 2 uM after 48 hrs by propidium iodide staining-based flow cytometry (reference value: 22.74%); format: functional; summary of the method: as §3
[12] = system: MCF7; experiment: Cell cycle arrest in human MCF7 cells assessed as accumulation at S phase at 2 uM after 48 hrs by propidium iodide staining-based flow cytometry (reference value: 16.64%); format: functional; summary of the method: as §3
[13] = system: MCF7; experiment: Cell cycle arrest in human MCF7 cells assessed as accumulation at G1 phase at 4 uM after 48 hrs by propidium iodide staining-based flow cytometry (reference value: 60.61%); format: functional; summary of the method: as §3
[14] = system: MCF7; experiment: Cell cycle arrest in human MCF7 cells assessed as accumulation at G2 phase at 4 uM after 48 hrs by propidium iodide staining-based flow cytometry (reference value: 22.74%); format: functional; summary of the method: as §3
[15] = system: MCF7; experiment: Induction of apoptosis in human MCF7 cells assessed as cell rounding at 0.5 to 4 uM after 36 hrs by hoechst 33258 staining-based fluorescence microscopy; format: functional
Summary of the method: (§4)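 Approximately 5×10^4 cells per well are exposed to 0, 0.5, 1.0, 2.0 or 4.0 μM for 36 h. Cells are PBS-washed and fixed in 4% paraformaldehyde for 30 min. They are stained with 20 μg/ml Hoechst 33258 for 15 min at room temperature in the dark, and nuclear morphology is examined by fluorescence microscopy.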

[16] = system: MCF7; experiment: Induction of apoptosis in human MCF7 cells assessed as condensation of chromosome at 0.5 to 4 uM after 36 hrs by hoechst 33258 staining-based fluorescence microscopy; format: functional, cell-based; summary of the method: as §4
[17] = system: MCF7; experiment: Induction of apoptosis in human MCF7 cells assessed as peripherization of chromosome at 0.5 to 4 uM after 36 hrs by hoechst 33258 staining-based fluorescence microscopy; format: functional, cell-based; summary of the method: as §4
[18] = system: MCF7; experiment: Induction of apoptosis in human MCF7 cells assessed as increase in early apoptotic cells after 36 hrs by Annexin V-FITC/propidium iodide double staining-based flow cytometry; format: functional, cell-based
Summary of the method: (§5)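 Cells (1×10^5/well) are cultured 24 h, then treated in triplicate for 36 h at 0.5, 1.0, 2.0 or 4.0 μM. Vehicle is 1‰ DMSO in complete medium. Cells are stained with FITC-Annexin V and PI for 15 min in the dark and analysed by flow cytometry. Mean±SD of three independent experiments.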

[19] = system: MCF7; experiment: Induction of apoptosis in human MCF7 cells assessed as increase in early apoptotic cells at 0.5 to 4 uM after 36 hrs by Annexin V-FITC/propidium iodide double staining-based flow cytometry relative to control; format: functional; summary of the method: as §5
[20] = system: MCF7; experiment: Induction of apoptosis in human MCF7 cells assessed as increase in late apoptotic cells after 36 hrs by Annexin V-FITC/propidium iodide double staining-based flow cytometry; format: functional, cell-based; summary of the method: as §5
[21] = system: MCF7; experiment: Induction of apoptosis in human MCF7 cells assessed as increase in cleaved-caspase3 expression at 1 to 4 uM after 48 hrs by Western blot analysis; format: functional, cell-based; summary of the method: as §2
[22] = system: MCF7; experiment: Antimigratory activity in human MCF7 cells at 250 to 1000 nM after 24 hrs by phase contrast inverted microscopy-based scratch wound healing assay; format: functional, cell-based
Summary of the method: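 Cells are grown to confluence in DMEM with 10% FBS and scratched with a sterile 200 μL pipette tip. Wounds are imaged by phase contrast on an inverted microscope (10× objective) at 0, 24 and 48 h. Eight images per treatment are analysed by drawing lines at the wound edges of migrating cells.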

[23] = system: MCF7; experiment: Antiinvasive activity in human MCF7 cells assessed as number of invaded cells at 1 uM after 24 hrs by crystal violet dye-based transwell matrix penetration assay (reference value: 172.1 +/- 8.3); format: functional
[24] = system: MCF7; experiment: Cell cycle arrest in human MCF7 cells assessed as increase in accumulation at S phase after 48 hrs by propidium iodide staining-based flow cytometry; format: functional; summary of the method: as §3
[25] = system: MCF7; experiment: Cell cycle arrest in human MCF7 cells assessed as increase in accumulation at G2 phase after 48 hrs by propidium iodide staining-based flow cytometry; format: functional; summary of the method: as §3
[26] = system: MCF7; experiment: Induction of apoptosis in human MCF7 cells assessed as decrease in Bcl-xL expression at 1 to 4 uM after 48 hrs by Western blot analysis

Structure (SMILES): COc1cc(OC)c(OC)cc1CC(=O)c1ccc2c(c1OC)C=CC(C)(C)O2
- inhibition of growth at 0.1 µM [1]: 15.3%
- IC50 [2]: 3.46 µM
- inhibition [3]: Active
- inhibition [4]: Dose-dependent effect
- inhibition [5]: Dose-dependent effect
- inhibition [6]: Dose-dependent effect
- Activity [7]: 57.49%
- Activity [8]: 19.51%
- Activity [9]: 22.99%
- Activity [10]: 23.2%
- Activity [11]: 34.16%
- Activity [12]: 19.64%
- Activity [13]: 40.72%
- Activity [14]: 29.7%
- Activity [15]: Active
- Activity [16]: Active
- Activity [17]: Active
- Activity [18]: Dose-dependent effect
- Activity [19]: 13.6 - 71.8%
- Activity [20]: Dose-dependent effect
- Activity [21]: Active
- Activity [22]: Active
- Activity [23]: 63.2
- Activity [24]: Dose-dependent effect
- Activity [25]: Dose-dependent effect
- Activity [26]: Active
